How the values were obtained:
GlnA4Sc = target: T1, GlnA4Sc (Streptomyces coelicolor, UniProt O88070); assay: GlnA4Sc enzyme activity assay; format: biochemical
T1 sequence (O88070 1-462): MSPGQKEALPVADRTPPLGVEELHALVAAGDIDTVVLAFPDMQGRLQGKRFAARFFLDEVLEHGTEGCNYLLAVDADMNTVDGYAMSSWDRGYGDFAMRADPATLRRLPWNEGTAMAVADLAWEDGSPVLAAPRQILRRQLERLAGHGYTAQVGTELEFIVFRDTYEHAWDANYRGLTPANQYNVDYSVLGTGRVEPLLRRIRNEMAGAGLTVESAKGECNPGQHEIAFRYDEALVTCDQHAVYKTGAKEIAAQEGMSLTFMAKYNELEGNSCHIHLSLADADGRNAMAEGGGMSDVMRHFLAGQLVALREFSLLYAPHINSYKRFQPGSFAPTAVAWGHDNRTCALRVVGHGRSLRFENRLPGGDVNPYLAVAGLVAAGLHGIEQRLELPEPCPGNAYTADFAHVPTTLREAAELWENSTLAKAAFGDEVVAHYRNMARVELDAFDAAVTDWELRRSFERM

GlnA1Mt = GlnA1Mt (Mycobacterium tuberculosis, UniProt P9WN39); format: biochemical; conditions: at 5 mM (SI Figure 2)
S. coelicolor M145 = assay: S. coelicolor growth assay; format: cell-based, Streptomyces coelicolor
How it was run: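 S. coelicolor M145 grown in defined Evans medium with 25 mM ammonium chloride, L-glutamine or ethanolamine hydrochloride as sole nitrogen source. Test compound added at final 100, 50, 25, 12.5, 6.25, 3.125, 1.562, 0.781 or 0 μM. Cultures shaken at 180 rpm for 7 days at 30 °C. Phase-contrast images taken at x400; hyphae thickness used to quantify growth.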

Chain of GlnA1Mt (P9WN39 whole entry): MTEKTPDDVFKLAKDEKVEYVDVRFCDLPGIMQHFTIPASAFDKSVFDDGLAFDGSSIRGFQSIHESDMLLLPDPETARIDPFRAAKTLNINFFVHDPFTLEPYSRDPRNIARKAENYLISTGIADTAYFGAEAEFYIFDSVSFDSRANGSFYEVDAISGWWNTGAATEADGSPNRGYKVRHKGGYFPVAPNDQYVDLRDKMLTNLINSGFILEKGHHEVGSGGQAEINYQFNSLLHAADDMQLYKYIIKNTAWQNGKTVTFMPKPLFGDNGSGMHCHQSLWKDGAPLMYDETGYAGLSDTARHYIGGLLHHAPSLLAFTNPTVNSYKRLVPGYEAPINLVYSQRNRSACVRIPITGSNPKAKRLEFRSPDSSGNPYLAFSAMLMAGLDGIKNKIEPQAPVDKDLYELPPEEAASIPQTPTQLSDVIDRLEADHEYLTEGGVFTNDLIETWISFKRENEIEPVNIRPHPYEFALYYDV

Row | Compound | IC50 (GlnA4Sc) [µM] | Activity against GlnA1Mt (in words) (GlnA1Mt) | Hyphae thickness with additional glutamine (rescue) (S. coelicolor M145; 100 μM inhibitor, additional glutamine as alternative nitrogen source) [μm] | Non-specific toxic effects (in words) (S. coelicolor M145; 100 μM, glutamine rescue control experiment) | Size of mycelial agglomerates (in words) (S. coelicolor M145; lowest tested concentration 0.78 μM, ethanolamine as nitrogen source) | Inhibition of GlnA4Sc activity (in words) (GlnA4Sc; Figure 1a/1b)
1 | N=S(=O)(CCO)CC[C@H](N)C(=O)O (stereo partly drawn) [7 a, (2S)‐2‐Amino‐4‐(2‐hydroxyethylsulfonimidoyl)butanoic acid] | 2170 |  |  |  |  | 
2 | N=S(=O)(CCCO)CC[C@H](N)C(=O)O (stereo partly drawn) [7 b, (2S)‐2‐Amino‐4‐(3‐hydroxypropylsulfonimidoyl)butanoic acid] | 12.3 | neither 7 b nor 8 showed activity | 1.11 | excludes any non‐specific toxic effects | reduced the size of the mycelial agglomerates | 
3 | N=S(=O)(CCCCO)CC[C@H](N)C(=O)O (stereo partly drawn) [7 c, (2S)‐2‐Amino‐4‐(4‐hydroxybutylsulfonimidoyl)butanoic acid] | 79.3 |  |  |  |  | 
4 | CS(=O)(CC[C@H](N)C(=O)O)=NCCO (stereo partly drawn) [compound 8, (2S)‐2‐Amino‐4‐(N‐(2‐hydroxyethyl)‐methylsulfonimidoyl)butanoic acid] | 659 | neither 7 b nor 8 showed activity |  |  |  | inhibited
